INS-1E GSIS act – primary screen for activators of insulin secretion dependent on glucose, INS-1E cells, GLuc reporter luminescence. activation, % at 16.6 µM. actives 0.61% (n = 370,000). INS-1E GLuc reporter insulin secretion, 2-3 h;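 active = lowest replicate activation of at least 40%, so every replicate reaches that level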;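 also: 0% = median of neutral control wells and 100% = median of IBMX positive control wells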
E-selectin induc – E-selectin induction on HUVECs; P16581; HUVEC E-selectin immunofluorescence imaging; normalized: neutral wells 0, TNF-alpha wells 100; activation, % at 7.58 µM; actives 0.37% (n = 260,000);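 active = mean E-selectin-positive cell signal at least 10% of the positive control, reached in at least 60% of replicates, without over 20% cell loss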
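Read-out basis: % PE-positive cells; Test system: HUVEC primary endothelial cells; Technique: immunofluorescence imaging; Dosing: single-point compound dose.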
rRNA inh HTS – selective bacterial rRNA inhibition in E. coli | E. coli WT GFP vs humanized-ribosome RFP mutants, fluorescence, 24 h; stronger effect = lower value; DMSO median 0, no signal -100 | GFP signal change (wild-type ribosome), % (concentration not given with the values) | actives 1.6% (n = 350,000) | AID 720706;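 active = significant combined selectivity score with lowered wild-type GFP, culture density cut under 30%, mutant RFP and density less affected; inactive = any of these conditions unmet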
MLL AF4-AF9 inh – inhibitors of human MLL-AF4/AF9 interaction; AlphaScreen, biotin-AF4 peptide binding to FLAG-AF9; inhibition, % at 10 µM; actives 0.47% (n = 350,000); AID 651704;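 active = every replicate reaching a set inhibition limit, whatever the replicate mean, cut at about 25% in these data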;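 also: 0% = plate neutral control median and 100% = total signal loss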
RAD52 inh – RAD52 (human) annealing inhibition. inhibition, % at 18.7 µM. actives 0.46% (n = 360,000). P43351. recombinant RAD52 DNA annealing, FRET fluorescence;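 active = every replicate showing at least 50% inhibition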
RAD54 inh – RAD54 (human) branch migration inhibition. RAD54 Holliday junction branch migration, FAM/BHQ fluorescence. actives 0.14% (n = 360,000). inhibition, % at 10.4 µM;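 active = mean normalized replicate activity at least 40 and at least half of replicates scoring 40 or more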;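 also: 0% = median of neutral control wells and 100% = median of positive control wells; inhibitors cause a drop in the FAM fluorescence signal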
Target sequence (Q92698 whole entry, looked up): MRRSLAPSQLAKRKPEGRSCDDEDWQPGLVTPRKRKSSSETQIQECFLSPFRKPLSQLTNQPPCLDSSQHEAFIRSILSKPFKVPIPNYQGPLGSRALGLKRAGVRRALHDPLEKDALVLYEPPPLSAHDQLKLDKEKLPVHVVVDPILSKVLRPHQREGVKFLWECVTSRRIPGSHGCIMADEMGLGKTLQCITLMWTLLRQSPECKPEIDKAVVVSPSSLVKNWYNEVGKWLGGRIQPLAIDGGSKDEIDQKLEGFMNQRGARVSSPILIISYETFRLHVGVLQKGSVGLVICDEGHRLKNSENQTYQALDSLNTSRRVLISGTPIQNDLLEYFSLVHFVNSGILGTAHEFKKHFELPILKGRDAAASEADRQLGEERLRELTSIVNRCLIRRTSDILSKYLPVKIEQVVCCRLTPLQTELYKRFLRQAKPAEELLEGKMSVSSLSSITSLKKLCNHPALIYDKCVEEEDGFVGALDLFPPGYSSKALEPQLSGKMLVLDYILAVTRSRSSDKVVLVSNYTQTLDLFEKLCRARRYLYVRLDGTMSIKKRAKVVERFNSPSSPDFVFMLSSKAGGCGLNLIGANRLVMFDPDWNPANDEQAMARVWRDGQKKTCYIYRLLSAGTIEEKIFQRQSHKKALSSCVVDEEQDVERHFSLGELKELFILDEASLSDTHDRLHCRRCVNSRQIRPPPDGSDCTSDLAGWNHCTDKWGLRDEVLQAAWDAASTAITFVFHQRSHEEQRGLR
Active calls of the source: *; ? = inconclusive; . = not tested or not shown; ! = not confirmed by another sample. The list is not random: actives were taken first. Their share in the collection is about 2.6%.

SMILES	INS-1E GSIS act	E-selectin induc	rRNA inh HTS	MLL AF4-AF9 inh	RAD52 inh	RAD54 inh
Cc1ccc(S(=O)(=O)N2C[C@@H]3N[C@H](C2)C3c2ccc(-c3cccc(C#N)c3)cc2)cc1 (some centres undefined)	19	0	0	-4	82*!	.
COCC(=O)Nc1ccc2c(c1)C(=O)N(C)[C@H]1CC[C@@H](CC(=O)NCC3CCCCC3)O[C@H]1CO2	-3	0	0	1	2	-5
COC(=O)c1cccc(NC(=S)Nc2ccc(Cl)c(Cl)c2)c1	-13	.	-48*	0	-12	0
Cc1ccc(-c2cnc3cccnn23)cc1F	46*	0	-10	-10	-1	3
Cc1noc(C)c1NC(=O)N[C@@H]1CC[C@H](CCNC(=O)C2CCOCC2)O[C@@H]1CO	36	1	2	-14	8	9
COc1ccc(S(=O)(=O)N(C)C[C@@H]2Oc3ccc(NC(=O)Cc4ccccc4)cc3C(=O)N([C@@H](C)CO)C[C@@H]2C)cc1	-23	0	0	-2	-6	-4
COc1ccc2c(c1)CC/C(=C/c1cc(OC)c(OC)c(OC)c1)C2=O	8	3	-20*	-5	-6	.
CCOC(=O)C1=C2c3ccc4ccccc4c3CC(C)(C)N2C(=O)C1=O	5	-3	-29*	4	-9	-31
COc1ccc(C(=O)c2sc(Nc3ccccc3)nc2N)cc1	32	0	-2	0	-8	-10
COC(=O)[C@@H]1[C@@H](CO)[C@@H]2Cn3c(ccc(-c4ccccc4)c3=O)[C@@H]2N1S(C)(=O)=O	13	0	1	0	-11	-6
C[C@@H]1CCCCO[C@H](CN(C)C(=O)c2ccccc2)[C@H](C)CN([C@@H](C)CO)C(=O)c2cc(NC(=O)c3ccccc3)ccc2O1	-19	.	-52	5	-8	-5
COc1ccc2c3c([nH]c2c1)[C@H](CO)N(S(C)(=O)=O)CC31CCN(CC2CCCCC2)CC1	0	0	3	4	21	.
COc1cccc(C#Cc2cnc3c(c2)C(=O)N([C@@H](C)CO)C[C@@H](C)[C@H](CN(C)C(C)=O)O3)c1	4	0	0	-1	17	-14
COc1ccc(CN(C)C[C@H]2OCCCC[C@@H](C)Oc3ccc(NC(=O)Nc4ccc(C(F)(F)F)cc4)cc3C(=O)N([C@H](C)CO)C[C@@H]2C)cc1	-8	.	-4	8	43	-3
CCCc1nc2oc3ccccc3c(=O)c2c(=O)n1-c1ccc(C)cc1	2	1	-46*	-1	-18	-1
CCOc1ccccc1Nc1cc2n(c(=O)n1)CCc1cc(OC)c(OC)cc1-2	76*	.	-17	0	1	.
CCCNC(=O)C[C@@H]1CC[C@@H]2[C@@H](COc3ccc(NC(=O)c4cccc(Cl)c4)cc3C(=O)N2C)O1	-6	0	1	-1	-7	.
COc1ccccc1NC(=O)Nc1ccc2c(c1)C(=O)N(C)C[C@H](OC)[C@@H](C)CN[C@H](C)CO2	-1	0	-3	-1	7	1
O=C(/C=C/c1ccco1)Nc1scc(-c2ccccc2)c1C(=O)O	12	0	-34*	-6	-22	1
O=C(OCc1ccccn1)c1ccc(COc2ccc3ccccc3c2)o1	4	.	-26*	-1	-34	-5
COc1cccc(CN(C)C[C@@H]2OCc3cnnn3CCCC(=O)N([C@@H](C)CO)C[C@@H]2C)c1	0	0	0	1	-14	-24
O=C(C[C@H]1CC[C@H]2[C@@H](COC[C@H](O)CN2S(=O)(=O)c2ccccc2)O1)NCc1ccc(-c2ccccc2)cc1	-2	0	-9	21	92*	3
O=C(C[C@@H]1CC[C@H]2[C@@H](COC[C@H](O)CN2Cc2nccs2)O1)NCc1ccc(Cl)cc1	3	0	1	9	3	-2
COc1cccc2cc(C(=O)C3=C(O)C(=O)N(c4cc(C)on4)C3c3cccs3)oc12 (centres undefined)	-44	.	-26*	4	-55	-9
COc1ccccc1-c1ccc2c(c1)[C@H]1[C@H](CCN1S(=O)(=O)c1ccccc1OC)[C@@H](CO)N2	4	0	-2	.	.	-12
SMILES	INS-1E GSIS act	E-selectin induc	rRNA inh HTS	MLL AF4-AF9 inh	RAD52 inh	RAD54 inh
CCc1nc(N2[C@@H](C#N)[C@@H](c3ccccc3-c3ccc(F)cc3)[C@@H]2CO)sc1C	-14	0	-10	5	-4	.
COc1ccc(C[C@H]2CN3C(=NC[C@@H]3Cc3ccc(O)cc3)N2CCNC(=O)c2ccc(C)c(Br)c2)cc1	.	.	-48	29*	23	-3
COc1ccccc1-c1cn(CC[C@H]2CC[C@@H](NC(=O)NC(C)C)[C@@H](CO)O2)nn1	0	0	-4	-3	-6	-1
Cc1cc(Cl)c2oc(C(=O)N(CCO)Cc3ccccc3)c(C)c2c1	.	1	-45	-1	-6	-11
Nc1cc(=O)[nH]c(N)n1	3	?	-13*	-3	-5	-3
Cc1ccc(-c2[nH]ncc2/C=N/n2c(COc3ccccc3C)nc3ccccc3c2=O)cc1	197*	0	.	.	.	-2
C[C@H](CO)N1C[C@H](C)[C@@H](CN(C)C(=O)Nc2cccc3ccccc23)Oc2c(NC(=O)Nc3ccc(F)cc3)cccc2C1=O	-11	0	-2	-1	-8	7
COc1ccccc1NC(=O)Cn1cc(C(=O)c2ccco2)c2ccccc21	-20	5	-26*	-1	-34	6
Cc1[nH]c2ccccc2c1C(=O)CSc1nccc(=O)[nH]1	-2	0	5	1	-16	.
CC(C)NC(=O)N(C)C[C@H]1Oc2ncc(C#Cc3ccncc3)cc2C(=O)N([C@H](C)CO)C[C@@H]1C	18	-1	4	-4	10	1
Cc1nn(Cc2ccccc2)c(C)c1NC(=O)CSc1nnc(-c2cc(Cl)ccc2O)n1C	-18	.	-20*	5	14	-12
Cc1nc(-c2cccc(NC(=O)c3cccc(S(=O)(=O)N4CCCC4)c3)c2)cs1	6	.	-29*	2	-50	-20
O=C(NCC[C@@H]1CC[C@H](NS(=O)(=O)c2cccc(F)c2)[C@@H](CO)O1)C1CCCCC1	-4	0	-4	0	9	1
CCCCOc1ccc(/C=C/C(=O)OCC(=O)NC2CCS(=O)(=O)C2)cc1OCC (centres undefined)	45*	0	-7	1	-10	.
CCOC(=O)c1nc(C)sc1-c1ccnn1S(=O)(=O)c1cccc(Cl)c1	.	1	-29*	2	-20	.
O=C(Nc1cc(F)ccc1F)N1C[C@@H]2[C@H](c3ccccc31)[C@H](CO)N2Cc1cccnc1	5	0	-2	-6	10	-21
C[C@@H]1CN([C@H](C)CO)C(=O)c2cc(NC(=O)CCCN(C)C)ccc2O[C@@H]1CN(C)Cc1ccc(Oc2ccccc2)cc1	5	-12	1	18	12	12

Screening data from PubChem.
